Screening results (PubChem)
Many of the other results were omitted from the sample, so hits are more common in it than they were.
TLR4 MyD88 comp: inhibitors of TLR4-MyD88 association in cells, primary screen, cell-based, HeLa CL3-4, BLA complementation, FRET ratio; actives 0.18% (n = 200,000); HeLa CL3-4 TLR4/MyD88 BLA complementation; Toll-like receptor 4 (Homo sapiens) + Myeloid differentiation primary response protein …; inhibition, % at 8.4 µM; in the data active = inhibition above about 25%;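 also: 0% = vehicle and 100% = reference inhibitor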
TLR9-MyD88 block: inhibitors of TLR9-MyD88 association in cells, primary screen, cell-based, CHO, BLA complementation, fluorescence; actives 0.21% (n = 340,000); Toll-like receptor 9 (Homo sapiens) + Myeloid differentiation primary response protein …; inhibition, % at 4.98 µM; CCF4 FRET ratio;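 active = inhibition above the mean over all tested compounds plus 3 SD, cut at about 21% in these data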;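 also: 0% = DMSO only wells and 100% = clavulanate BLA inhibitor control wells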
UPR CHOP act: activators of apoptotic CHOP UPR arm, primary screen, cell-based, CHO-CHOP luciferase reporter, luminescence, uHTS | actives 0.34% (n = 330,000) | activation, % at 10 µM | UPR activation; percent of tunicamycin response over DMSO baseline;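 active = at 10 µM dose, activation of 40% or more, normalized to positive control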;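 also: 100% = tunicamycin at 10 µg/mL and 0% = DMSO alone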
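Dosing – one dose, 10 µM in 0.5% DMSO · System – CHO-CHOP cells, stable luciferase reporter of PERK-eIF2a-CHOP signalling · Input – 500 cells/well · Control set – tunicamycin 10 µg/mL final as positive, DMSO-only wells as negative · Timing – 6 h compound treatment, 37 °C · Measure – % activation vs tunicamycin · Technique – luminescence read with Steady-Glo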
NOD2 RIPK2 PPI: NOD2-RIPK2 binding disruptors in cells, primary screen, fluorescence, CHO cells, BLA complementation; Receptor-interacting serine/threonine-protein kinase 2 (Homo sapiens), O43353; CCF4 ratio; inhibition, % at 4.98 µM; actives 0.38% (n = 360,000); in the data active = inhibition above about 21%;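 also: 0% = vehicle only and 100% = reference blocker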
CHOP inh: inhibitors of CHOP promoter induction, primary screen, cell-based, unfolded protein response, luciferase reporter; AID 2732, 2010; inhibition, % at 10 µM; CHO-K1 CHOP-promoter luciferase, tunicamycin-induced, 15-18 h; actives 3.8% (n = 220,000);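 active = compounds that reduced the stress-induced luciferase reporter signal by more than about 70% of percent inhibition, limit read from the data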;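 also: 0% = tunicamycin plus vehicle and 100% = wells without tunicamycin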
UPR XBP1 act: activators of adaptive XBP1 UPR arm, primary screen, cell-based, CHO-XBP1 luciferase reporter, luminescence, uHTS | actives 0.33% (n = 330,000) | activation, % at 20 µM | AID 463104, 2010 | IRE1-XBP1 UPR activation; percent of tunicamycin response, DMSO as zero;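 active = versus positive control, 20 µM dose yields 30% or more activation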;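 also: 100% = tunicamycin at 10 µg/mL and 0% = DMSO only wells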
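Material: IRE1-XBP1 luciferase reporter CHO line / Quantity: one thousand reporter cells per well / Buffer or medium: F12 with 10% serum / Compound: 20 µM single concentration, DMSO 1% / Times: 6 h treatment, 37 °C / Detection: Steady-Glo luciferase glow luminescence, 10 min after reagent addition / Benchmarks: tunicamycin high, DMSO low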
TLR9-MyD88 cf: TLR9-MyD88 association inhibitors, retest, confirmation, cell-based, CHO, BLA complementation, fluorescence, triplicate | shares compounds with TLR9-MyD88 block | CCF4 FRET ratio | inhibition, % at 4.98 µM | actives 51% (n = 680);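 active = mean inhibition across three repeats above about 21% taken from the earlier screen, limit read from the data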;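 also: blue over green emission ratio reports constitutive TLR9 MyD88 association via BLA complementation; 0% = DMSO vehicle wells and 100% = clavulanate BLA inhibitor wells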
Target sequence (Q9NR96 whole entry, looked up): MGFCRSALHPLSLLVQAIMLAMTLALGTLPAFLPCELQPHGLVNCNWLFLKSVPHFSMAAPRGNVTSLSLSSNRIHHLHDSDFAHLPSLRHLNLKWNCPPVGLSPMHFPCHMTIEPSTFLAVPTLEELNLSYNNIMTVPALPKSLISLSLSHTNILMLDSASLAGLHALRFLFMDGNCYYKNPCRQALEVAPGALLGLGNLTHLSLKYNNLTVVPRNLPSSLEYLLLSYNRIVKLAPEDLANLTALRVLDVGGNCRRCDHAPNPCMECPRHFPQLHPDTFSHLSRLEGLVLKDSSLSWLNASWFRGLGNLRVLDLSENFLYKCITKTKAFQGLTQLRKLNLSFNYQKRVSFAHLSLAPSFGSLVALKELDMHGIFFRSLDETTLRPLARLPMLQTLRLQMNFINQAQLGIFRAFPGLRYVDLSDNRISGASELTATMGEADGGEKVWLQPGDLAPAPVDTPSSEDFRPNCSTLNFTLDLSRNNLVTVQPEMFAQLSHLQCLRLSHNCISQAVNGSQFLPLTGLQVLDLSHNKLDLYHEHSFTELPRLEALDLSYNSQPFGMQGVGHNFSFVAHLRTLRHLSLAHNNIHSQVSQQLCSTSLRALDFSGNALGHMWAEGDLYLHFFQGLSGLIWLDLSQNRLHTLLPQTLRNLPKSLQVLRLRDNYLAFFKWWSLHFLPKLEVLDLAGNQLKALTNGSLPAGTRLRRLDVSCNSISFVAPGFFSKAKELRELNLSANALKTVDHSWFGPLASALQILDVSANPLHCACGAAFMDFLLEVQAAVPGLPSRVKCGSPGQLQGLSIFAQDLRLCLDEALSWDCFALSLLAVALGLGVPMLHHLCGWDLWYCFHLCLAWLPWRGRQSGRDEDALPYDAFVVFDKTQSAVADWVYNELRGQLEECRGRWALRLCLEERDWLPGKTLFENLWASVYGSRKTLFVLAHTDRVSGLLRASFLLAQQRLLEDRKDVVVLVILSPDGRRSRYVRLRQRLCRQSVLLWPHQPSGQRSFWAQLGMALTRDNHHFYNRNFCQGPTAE
BLA counter-1: beta-lactamase reporter inhibitors in CHO cells, artefact control for TLR9-MyD88 binding inhibitor project, cell-based, fluorescence | shares compounds with TLR9-MyD88 block | CHO-BLA cells, CCF4 FRET ratio, BLA reporter | inhibition, % at 4.98 µM | actives 7% (n = 680) | AID 540251, 2011;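 active = mean inhibition above a 50% cutoff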;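 also: counterscreen of TLR9-MyD88 hits on CMV-driven BLA in CHO-K1 cells; 0% = DMSO alone and 100% = clavulanate blocking BLA; higher means less blue over green ratio so more BLA blockade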
TLR9 CHO cytotox: CHO cell viability loss – luminescence, single concentration, cytotoxicity control for TLR9-MyD88 binding inhibitor project; shares compounds with TLR9-MyD88 block; TLR9-MyD88 CHO cells cytotoxicity; actives 39% (n = 680); AID 588336, 2011; inhibition, % at 4.98 µM; in the data active = inhibition above about 11%
NOD2 RIPK2 conf: NOD2-RIPK2 binding disruptors, retest, confirmation, fluorescence, CHO cells, BLA complementation, triplicate; shares compounds with NOD2 RIPK2 PPI; CCF4 FRET; inhibition, % at 4.98 µM; actives 70% (n = 1,200); AID 624370, 2012;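 active = mean inhibition across replicates above a set limit taken from the earlier primary screen, cut at about 21% in these data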;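 also: 0% = DMSO-only wells and the high end = clavulanate BLA-blocked wells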
BLA counter-2: hits BLA reporter in NOD2-RIPK2 inhibitor counterscreen | shares compounds with NOD2 RIPK2 PPI | CHO BLA reporter, CCF4 FRET ratio | inhibition, % at 4.98 µM | actives 57% (n = 1,200);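 active = mean inhibition above the low-control mean inhibition plus three low-control SD, cut at about 11% in these data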;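 also: 0% = DMSO only wells and 100% = clavulanate high control wells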
The depositor's hits bear a star; . = not tested or not shown.

SMILES	TLR4 MyD88 comp	TLR9-MyD88 block	UPR CHOP act	NOD2 RIPK2 PPI	CHOP inh	UPR XBP1 act	TLR9-MyD88 cf	BLA counter-1	TLR9 CHO cytotox	NOD2 RIPK2 conf	BLA counter-2
O=C(OCC(=O)C12CC3CC(CC(C3)C1)C2)c1cccnc1Cl	12.3	-5.4	3.9	3.7	21.4	4.3	.	.	.	.	.
CN(C)CCCNc1oc(-c2ccc(Cl)cc2)nc1C#N	-0.1	5.2	2.1	-5.1	13.2	7.4	.	.	.	.	.
Cc1cccc(N(C(=O)C(F)(F)F)C(C(=O)NC2CCCCC2)c2cccs2)c1 (centres undefined)	0.9	-6.5	-0.9	0.7	38.6	1.8	.	.	.	.	.
CC1CCC(NC(=O)c2cccc(S(=O)(=O)N3CCN(c4ccc(F)cc4)CC3)c2)CC1 (centres undefined)	.	3.3	9.4	8.8	.	1.7	.	.	.	.	.
CCc1ccc(N2CC(C(=O)NCc3ccc4c(c3)OCO4)CC2=O)cc1 (centres undefined)	1.4	0.6	-1.7	-8.9	8.4	-0.1	.	.	.	.	.
CC(C)C(=O)Nc1ccc(NC(=S)NC(=O)c2ccc([N+](=O)[O-])cc2)cc1	5.0	-4.4	-0.1	0.5	27.2	-1.7	.	.	.	.	.
COc1ccc(C2(C(=O)NCCCN3CCOCC3)CCOCC2)cc1	-9.6	0.1	-1.2	-4.6	23.2	2.1	.	.	.	.	.
C=C1C(=O)c2sccc2C(c2ccc(OC)c(OC)c2)C1COC(C)=O (centres undefined)	.	23.6*	.	95.0*	.	.	28.1*	7.2	96.8*	92.4*	12.9*
CCOc1ccc2cc(/C=C/C(=O)c3ccco3)c(Cl)nc2c1	35.8*	29.2*	8.4	26.6*	13.4	0.5	7.9	3.6	2.8	5.5	10.2
O=C(CCc1ccccn1)N1CCCC(N2CCN(c3cccc(C(F)(F)F)c3)CC2)C1 (centres undefined)	.	5.4	-0.9	-0.1	.	-1.6	.	.	.	.	.
Oc1c(Cl)cc(Cl)cc1/C=N/NC(=S)NC1CC2C=CC1C2 (centres undefined)	.	24.1*	1.2	49.2*	10.2	7.8	24.4*	28.2	17.1*	43.0*	61.5*
COc1ccc(C(=O)/C=C/C(=O)N(Cc2ccccc2OC)C(C(=O)NC2CCCCC2)c2ccncc2)c(O)c1 (centres undefined)	-25.1	-6.3	0.2	3.4	16.3	-1.2	.	.	.	.	.
O=[N+]([O-])c1c(Nc2ccc(O)cc2)cc(Cl)c2nonc12	.	48.9*	-10.5	121.8*	.	-11.9	59.5*	-17.1	97.1*	120.2*	25.0*
Nc1cccc2c1C(=O)N(c1ccccc1)C2=O	.	27.7*	5.3	45.4*	.	-2.2	19.8	22.7	-5.3	42.9*	46.4*
CSc1ccccc1NC(=O)COc1ccc(Cl)cc1Cl	4.2	0.1	1.9	-3.6	-0.6	-0.6	.	.	.	.	.
Cn1c2ccccc2c(=O)c2ccc(C#Cc3ccc(N)cc3)cc21	.	40.7*	3.7	54.7*	.	2.0	32.0*	37.5	3.1	51.1*	59.8*
Cc1noc2ncnc(Sc3c(Cl)cccc3Cl)c12	10.1	22.7*	6.9	36.6*	-133.3	-3.6	21.7*	5.7	7.5	33.8*	-13.5
CO/N=C/c1ccc(Sc2ccc(C)cc2)c([N+](=O)[O-])c1	13.2	-4.2	-4.4	-17.5	48.8	8.6	.	.	.	.	.
O=C(CN(c1ccc(F)cc1)S(=O)(=O)c1ccccc1)N1CCOCC1	.	-6.6	-0.4	-0.5	.	-2.0	.	.	.	.	.
O=C(Nc1ccc(Cl)cc1)Nc1cccc2nsnc12	.	21.4*	12.0	21.4*	73.0*	1.2	15.2	15.5	0.5	34.7*	36.2*
COc1ccc(NC(=O)c2cccc([N+](=O)[O-])c2)cc1	-6.8	2.9	0.4	-0.1	-6.7	2.4	.	.	.	.	.
Cc1cc(C)c2c(=O)n(CC(=O)Nc3cccc(F)c3)sc2n1	.	2.3	-0.3	-2.0	16.1	-1.7	.	.	.	.	.
COc1ccc(-c2cc3ccc(O)cc3oc2=O)cc1OC	.	40.1*	-0.4	51.9*	.	-0.7	28.1*	35.8	1.5	56.1*	59.6*
COc1ccc(Oc2nc(-c3cccnc3)nc3ccccc23)cc1	.	0.2	2.8	2.7	17.9	5.9	.	.	.	.	.
Cc1ccc(C2=CC(c3ccc(C)cc3)n3ncnc3N2)cc1 (centres undefined)	.	25.6*	0.0	45.9*	.	-2.3	14.7	17.5	-4.6	33.1*	34.7*
SMILES	TLR4 MyD88 comp	TLR9-MyD88 block	UPR CHOP act	NOD2 RIPK2 PPI	CHOP inh	UPR XBP1 act	TLR9-MyD88 cf	BLA counter-1	TLR9 CHO cytotox	NOD2 RIPK2 conf	BLA counter-2
COc1ccc(NC(=O)/C(Cl)=C(/Cl)S(=O)(=O)Cc2ccccc2)cn1	10.2	27.7*	.	56.2*	.	.	21.1*	19.6	98.8*	67.7*	23.1*
CN(CCO)c1cc(Sc2nc3ccccc3s2)c2nonc2c1[N+](=O)[O-]	9.0	47.4*	-10.0	90.9*	66.5	-6.8	66.7*	9.3	98.7*	97.8*	33.0*
O=[N+]([O-])c1ccc(Nc2ccc3ccccc3c2)nc1	24.6	23.7*	7.5	36.8*	45.0	3.9	19.1	9.6	8.0	21.5*	25.2*
CCOC(=O)/C(O)=C(\C#N)c1nc2ccccc2[nH]1	3.3	11.8	0.8	1.2	13.2	-1.4	.	.	.	.	.
N#Cc1sc2nc(C3CC3)cc(-c3ccccc3)c2c1N	8.3	4.5	-0.3	2.0	63.7	2.0	.	.	.	.	.
CS(=O)(=O)c1ncc(Cl)c(C(=O)Nc2ccc3ccccc3c2)n1	14.8	45.4*	.	79.5*	105.5*	.	50.9*	31.2	98.7*	71.8*	41.0*
Nc1ccc2nc(-c3ccccc3)cnc2c1	.	39.4*	2.7	44.2*	.	2.1	30.3*	33.9	-2.3	57.5*	63.3*
